Key:
logD = type: physicochemical; details: pH 7.4
Outline: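 68Ga-labelled test compound (0.5–2 MBq) was partitioned between 1-octanol and 0.05 M phosphate buffer, pH 7.4. Tubes were shaken for 5 min and centrifuged at 13,000 rpm for 2 min. Aliquots of each phase were γ-counted. Three experiments, each in triplicate.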

[1] = Stability toward peptidase degradation in human serum; type: in vitro ADME
Outline: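 68Ga-labelled test compound (10–30 MBq, pH 7.4) was added to pooled human serum and kept at 37 °C. Aliquots were taken at 0, 15, 30, 45, 60 and 90 min and mixed with an equal volume of ice-cold ethanol. They were held on ice for 5 min and centrifuged. Supernatant and pellet activity were counted, and the supernatant was run on radio-HPLC. Three runs per radioligand.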

[2] = Ex vivo biodistribution in A431 tumor-bearing xenograft mice; details: mouse, intravenous, 5 MBq
[3] = test system: A431 tumor-bearing xenograft mice; test: as above
[4] = PET/CT imaging, time-activity curves in A431 tumor-bearing xenograft mice; type: in vivo; details: female, BALB/c-AnN-Foxn-1^nu/nu-Rj (nude), mouse, iv, TAC
Outline: (§1)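 Dynamic PET over 90 min p.i., then CT at 45 kVp and 0.4 mA. […] Images reconstructed by 2D-MLEM (12 iterations, 0.5 mm voxels) with scatter and decay correction. Frames 10 × 1, 10 × 2, 6 × 5 and 3 × 10 min. Volumes of interest drawn on heart, kidneys, tumour and muscle; SUV per frame gave time-activity curves.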

[5] = test system: A431 tumor-bearing xenograft mice; test: as above; type: in vivo; details: TACs
Outline: as §1

| Structure (SMILES) | logD (logD) | half-life [1] [h] | tissue uptake at 2 h ([2]; blood) [%ID/g] | tissue uptake at 2 h ([2]; kidney) [%ID/g] | tissue uptake at 2 h ([2]; tumor) [%ID/g] | uptake into liver and lungs under EGFR blocking ([3]; co-application of hEGF) | tumor uptake under EGFR blocking ([3]; co-application of hEGF, 2 h p.i.) | decrease of absolute tumor uptake ([3]; integrin blockade with excess of c(RGDyK), 120 min p.i.) [%] | SUV ([4]; muscle, SUVmuscle, under EGFR blockade (hEGF)) [SUV] | SUV ([4]; muscle, SUVmuscle, without blocking) [SUV] | SUV ([4]; tumor, SUVtumor, under EGFR blockade (hEGF)) [SUV] | time at which accumulation in tumor, muscle and heart reached the plateau phase [5] [min p.i.] |
| --- | --- | --- | --- | --- | --- | --- | --- | --- | --- | --- | --- | --- |
| CC[C@H](C)[C@H](NC(=O)[C@@H](NC(=O)[C@H](CC(N)=O)NC(=O)[C@H](CCC(N)=O)NC(=O)[C@@H]1CCCN1C(=O)[C@@H](NC(=O)[C@H](Cc1ccc(O)cc1)NC(=O)CNC(=O)[C@H](Cc1ccc(O)cc1)NC(=O)[C@H](Cc1c[nH]c2ccccc12)NC(=O)[C@H](Cc1c[nH]cn1)NC(=O)[C@H](Cc1ccc(O)cc1)NC(=O)CCOCCOCCOCCOCCC(=O)NCCCN(CCCNC(=O)CCOCCOCCOCCOCCC(=O)NCCCC[C@@H]1NC(=O)[C@@H](Cc2ccc(O)cc2)NC(=O)[C@H](CC(=O)O)NC(=O)CNC(=O)[C@H](CCCNC(=N)N)NC1=O)CC(=O)NCCOCCOCCOCCOCCC(=O)N[C@@H](CCCCNC(=O)CC[C@H](C(=O)O)N1CCN(CC(=O)O)CCN(CC(=O)O)CC1)C(N)=O)[C@@H](C)O)C(C)C)C(=O)O [[^68Ga]Ga-1, metal not drawn] | -3.07 | 4.53 | 4.49 ± 2.17 | 88 ± 28.5 | 2.79 ± 1.66 | not reduced | did not decrease | 87 | 0.18 ± 0.16 | 0.27 ± 0.16 | 0.45 ± 0.44 | 15 |
| CC[C@H](C)[C@H](NC(=O)[C@@H](NC(=O)[C@H](CC(N)=O)NC(=O)[C@H](CCC(N)=O)NC(=O)[C@@H]1CCCN1C(=O)[C@@H](NC(=O)[C@H](Cc1ccc(O)cc1)NC(=O)CNC(=O)[C@H](Cc1ccc(O)cc1)NC(=O)[C@H](Cc1c[nH]c2ccccc12)NC(=O)[C@H](Cc1c[nH]cn1)NC(=O)[C@H](Cc1ccc(O)cc1)NC(=O)CCOCCOCCOCCOCCOCCOCCC(=O)NCCCN(CCCNC(=O)CCOCCOCCOCCOCCOCCOCCC(=O)NCCCC[C@@H]1NC(=O)[C@@H](Cc2ccccc2)NC(=O)[C@H](CC(=O)O)NC(=O)CNC(=O)[C@H](CCCNC(=N)N)NC1=O)CC(=O)NCCOCCOCCOCCOCCC(=O)N[C@@H](CCCCNC(=O)CC[C@H](C(=O)O)N1CCN(CC(=O)O)CCN(CC(=O)O)CC1)C(N)=O)[C@@H](C)O)C(C)C)C(=O)O [[^68Ga]Ga-2, metal not drawn] | -3.44 | 3.95 | – | – | – | – | – | – | – | – | – | – |
